{
  "source": "paper PMC6061410",
  "about": "(Clinical Drug Investigation, 2018)",
  "system": "healthy young and healthy elderly subjects",
  "experiment": "Safety and tolerability",
  "type": "in vivo, human",
  "conditions": "young",
  "outline": "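Adverse events were recorded by system organ class and preferred term in the treated set. This was 84 healthy young or elderly subjects randomised 3:1 to oral drug or placebo over 14 days, across seven ascending dose groups with a safety review before each escalation. Changes were assessed against the last pre-dose baseline measurement.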",
  "data": [
    {"smiles": "C[C@@H](Oc1ccc(S(C)(=O)=O)cc1C(=O)N1C[C@@H]2C[C@]2(c2cc(C(F)(F)F)on2)C1)C(F)(F)F", "note": "[BI 425809]", "values": [
      {"measurement": "Gastrointestinal disorders", "setting": "part 1, 25 mg QD", "value": "3 (33.3) n (%)"},
      {"measurement": "General disorders and administration site conditions", "setting": "part 1, 25 mg QD", "value": "0 (–) n (%)"},
      {"measurement": "Headache", "setting": "part 1, 25 mg QD", "value": "3 (33.3) n (%)"},
      {"measurement": "Infections and infestations", "setting": "part 1, 25 mg QD", "value": "2 (22.2) n (%)"},
      {"measurement": "Insomnia", "setting": "part 1, 25 mg QD", "value": "0 (–) n (%)"},
      {"measurement": "Musculoskeletal and connective tissue disorders", "setting": "part 1, 25 mg QD", "value": "0 (–) n (%)"},
      {"measurement": "Nasopharyngitis", "setting": "part 1, 25 mg QD", "value": "2 (22.2) n (%)"},
      {"measurement": "Nervous system disorder", "setting": "part 1, 25 mg QD", "value": "3 (33.3) n (%)"},
      {"measurement": "Ocular discomfort", "setting": "part 1, 25 mg QD", "value": "0 (–) n (%)"},
      {"measurement": "Psychiatric disorders", "setting": "part 1, 25 mg QD", "value": "1 (11.1) n (%)"},
      {"measurement": "Subjects with AEs leading to study discontinuation", "setting": "part 1, 25 mg QD", "value": "0 (–) n (%)"},
      {"measurement": "Subjects with investigator-defined drug-related AEs", "setting": "part 1, 25 mg QD", "value": "6 (66.7) n (%)"},
      {"measurement": "Total with AEs", "setting": "part 1, 25 mg QD", "value": "7 (77.8) n (%)"},
      {"measurement": "Vision blurred", "setting": "part 1, 25 mg QD", "value": "2 (22.2) n (%)"},
      {"measurement": "Dizziness", "setting": "part 1, 50 mg QD", "value": "1 (11.1) n (%)"},
      {"measurement": "Eye disorders", "setting": "part 1, 50 mg QD", "value": "3 (33.3) n (%)"},
      {"measurement": "Gastrointestinal disorders", "setting": "part 1, 50 mg QD", "value": "0 (–) n (%)"},
      {"measurement": "General disorders and administration site conditions", "setting": "part 1, 50 mg QD", "value": "2 (22.2) n (%)"},
      {"measurement": "Headache", "setting": "part 1, 50 mg QD", "value": "3 (33.3) n (%)"},
      {"measurement": "Infections and infestations", "setting": "part 1, 50 mg QD", "value": "1 (11.1) n (%)"},
      {"measurement": "Insomnia", "setting": "part 1, 50 mg QD", "value": "0 (–) n (%)"},
      {"measurement": "Musculoskeletal and connective tissue disorders", "setting": "part 1, 50 mg QD", "value": "1 (11.1) n (%)"},
      {"measurement": "Nasopharyngitis", "setting": "part 1, 50 mg QD", "value": "0 (–) n (%)"},
      {"measurement": "Nervous system disorder", "setting": "part 1, 50 mg QD", "value": "3 (33.3) n (%)"},
      {"measurement": "Ocular discomfort", "setting": "part 1, 50 mg QD", "value": "0 (–) n (%)"},
      {"measurement": "Psychiatric disorders", "setting": "part 1, 50 mg QD", "value": "0 (–) n (%)"},
      {"measurement": "Subjects with AEs leading to study discontinuation", "setting": "part 1, 50 mg QD", "value": "0 (–) n (%)"},
      {"measurement": "Subjects with investigator-defined drug-related AEs", "setting": "part 1, 50 mg QD", "value": "6 (66.7) n (%)"},
      {"measurement": "Total with AEs", "setting": "part 1, 50 mg QD", "value": "6 (66.7) n (%)"},
      {"measurement": "Vision blurred", "setting": "part 1, 50 mg QD", "value": "1 (11.1) n (%)"},
      {"measurement": "Dizziness", "setting": "part 1, 75 mg BID", "value": "2 (22.2) n (%)"},
      {"measurement": "Eye disorders", "setting": "part 1, 75 mg BID", "value": "2 (22.2) n (%)"},
      {"measurement": "Gastrointestinal disorders", "setting": "part 1, 75 mg BID", "value": "0 (–) n (%)"},
      {"measurement": "General disorders and administration site conditions", "setting": "part 1, 75 mg BID", "value": "1 (11.1) n (%)"},
      {"measurement": "Headache", "setting": "part 1, 75 mg BID", "value": "0 (–) n (%)"},
      {"measurement": "Infections and infestations", "setting": "part 1, 75 mg BID", "value": "0 (–) n (%)"},
      {"measurement": "Insomnia", "setting": "part 1, 75 mg BID", "value": "3 (33.3) n (%)"},
      {"measurement": "Musculoskeletal and connective tissue disorders", "setting": "part 1, 75 mg BID", "value": "0 (–) n (%)"},
      {"measurement": "Nasopharyngitis", "setting": "part 1, 75 mg BID", "value": "0 (–) n (%)"},
      {"measurement": "Nervous system disorder", "setting": "part 1, 75 mg BID", "value": "2 (22.2) n (%)"},
      {"measurement": "Ocular discomfort", "setting": "part 1, 75 mg BID", "value": "2 (22.2) n (%)"},
      {"measurement": "Psychiatric disorders", "setting": "part 1, 75 mg BID", "value": "3 (33.3) n (%)"},
      {"measurement": "Subjects with AEs leading to study discontinuation", "setting": "part 1, 75 mg BID", "value": "0 (–) n (%)"},
      {"measurement": "Subjects with investigator-defined drug-related AEs", "setting": "part 1, 75 mg BID", "value": "6 (66.7) n (%)"},
      {"measurement": "Total with AEs", "setting": "part 1, 75 mg BID", "value": "6 (66.7) n (%)"},
      {"measurement": "Vision blurred", "setting": "part 1, 75 mg BID", "value": "0 (–) n (%)"},
      {"measurement": "Dizziness", "setting": "part 1, 75 mg QD", "value": "3 (33.3) n (%)"},
      {"measurement": "Eye disorders", "setting": "part 1, 75 mg QD", "value": "0 (–) n (%)"},
      {"measurement": "Fatigue", "setting": "part 1, 75 mg QD", "value": "1 (11.1) n (%)"},
      {"measurement": "Gastrointestinal disorders", "setting": "part 1, 75 mg QD", "value": "2 (22.2) n (%)"},
      {"measurement": "General disorders and administration site conditions", "setting": "part 1, 75 mg QD", "value": "1 (11.1) n (%)"},
      {"measurement": "Headache", "setting": "part 1, 75 mg QD", "value": "4 (44.4) n (%)"},
      {"measurement": "Infections and infestations", "setting": "part 1, 75 mg QD", "value": "1 (11.1) n (%)"},
      {"measurement": "Insomnia", "setting": "part 1, 75 mg QD", "value": "0 (–) n (%)"},
      {"measurement": "Musculoskeletal and connective tissue disorders", "setting": "part 1, 75 mg QD", "value": "1 (11.1) n (%)"},
      {"measurement": "Nasopharyngitis", "setting": "part 1, 75 mg QD", "value": "1 (11.1) n (%)"},
      {"measurement": "Nervous system disorder", "setting": "part 1, 75 mg QD", "value": "5 (55.6) n (%)"},
      {"measurement": "Ocular discomfort", "setting": "part 1, 75 mg QD", "value": "0 (–) n (%)"},
      {"measurement": "Psychiatric disorders", "setting": "part 1, 75 mg QD", "value": "0 (–) n (%)"},
      {"measurement": "Subjects with AEs leading to study discontinuation", "setting": "part 1, 75 mg QD", "value": "0 (–) n (%)"},
      {"measurement": "Subjects with investigator-defined drug-related AEs", "setting": "part 1, 75 mg QD", "value": "5 (55.6) n (%)"},
      {"measurement": "Total with AEs", "setting": "part 1, 75 mg QD", "value": "6 (66.7) n (%)"},
      {"measurement": "Vision blurred", "setting": "part 1, 75 mg QD", "value": "0 (–) n (%)"},
      {"measurement": "Dizziness", "setting": "part 1, Total BI n = 45", "value": "7 (15.6) n (%)"},
      {"measurement": "Eye disorders", "setting": "part 1, Total BI n = 45", "value": "7 (15.6) n (%)"},
      {"measurement": "Fatigue", "setting": "part 1, Total BI n = 45", "value": "1 (2.2) n (%)"},
      {"measurement": "Gastrointestinal disorders", "setting": "part 1, Total BI n = 45", "value": "5 (11.1) n (%)"},
      {"measurement": "General disorders and administration site conditions", "setting": "part 1, Total BI n = 45", "value": "4 (8.9) n (%)"},
      {"measurement": "Headache", "setting": "part 1, Total BI n = 45", "value": "13 (28.9) n (%)"},
      {"measurement": "Infections and infestations", "setting": "part 1, Total BI n = 45", "value": "5 (11.1) n (%)"},
      {"measurement": "Insomnia", "setting": "part 1, Total BI n = 45", "value": "3 (6.7) n (%)"},
      {"measurement": "Musculoskeletal and connective tissue disorders", "setting": "part 1, Total BI n = 45", "value": "3 (6.7) n (%)"},
      {"measurement": "Nasopharyngitis", "setting": "part 1, Total BI n = 45", "value": "3 (6.7) n (%)"},
      {"measurement": "Nervous system disorder", "setting": "part 1, Total BI n = 45", "value": "17 (37.8) n (%)"},
      {"measurement": "Ocular discomfort", "setting": "part 1, Total BI n = 45", "value": "2 (4.4) n (%)"},
      {"measurement": "Psychiatric disorders", "setting": "part 1, Total BI n = 45", "value": "4 (8.9) n (%)"},
      {"measurement": "Subjects with AEs leading to study discontinuation", "setting": "part 1, Total BI n = 45", "value": "0 (–) n (%)"},
      {"measurement": "Subjects with investigator-defined drug-related AEs", "setting": "part 1, Total BI n = 45", "value": "27 (60.0) n (%)"},
      {"measurement": "Total with AEs", "setting": "part 1, Total BI n = 45", "value": "30 (66.7) n (%)"},
      {"measurement": "Vision blurred", "setting": "part 1, Total BI n = 45", "value": "3 (6.7) n (%)"},
      {"measurement": "Eye disorders", "setting": "parts 1 and 2, BI n = 57", "value": "7 (12.3) n (%)"},
      {"measurement": "Gastrointestinal disorders", "setting": "parts 1 and 2, BI n = 57", "value": "5 (8.8) n (%)"},
      {"measurement": "General disorders and administration site conditions", "setting": "parts 1 and 2, BI n = 57", "value": "4 (7.0) n (%)"},
      {"measurement": "Infections and infestations", "setting": "parts 1 and 2, BI n = 57", "value": "6 (10.5) n (%)"},
      {"measurement": "Musculoskeletal and connective tissue disorders", "setting": "parts 1 and 2, BI n = 57", "value": "3 (5.3) n (%)"},
      {"measurement": "Nervous system disorder", "setting": "parts 1 and 2, BI n = 57", "value": "18 (31.6) n (%)"},
      {"measurement": "Psychiatric disorders", "setting": "parts 1 and 2, BI n = 57", "value": "4 (7.0) n (%)"},
      {"measurement": "Subjects with AEs leading to study discontinuation", "setting": "parts 1 and 2, BI n = 57", "value": "0 (–) n (%)"},
      {"measurement": "Subjects with investigator-defined drug-related AEs", "setting": "parts 1 and 2, BI n = 57", "value": "27 (47.4) n (%)"},
      {"measurement": "Total with AEs", "setting": "parts 1 and 2, BI n = 57", "value": "32 (56.1) n (%)"}
    ]}
  ]
}
